Source: ChEMBL document CHEMBL3244146, “Pyranenamines: a new series of antiallergic compounds” (1979)

Key:
[1] = tested on: Lung; assay: Antiallergic activity in passively sensitized albino rat lungs assessed as inhibition of antigen-induced histamine release at 1 x 10^-5 M by fluorometric analysis relative to control; type: functional
Summary of the method: (§1)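 Fragmented lung from adult male Charles River albino rats, passively sensitized, then antigen-challenged with compound present; released histamine measured fluorometrically; inhibition reported relative to control, with replicate count given as number of separate lung preparations.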

[2] = tested on: Lung; assay: Antiallergic activity in passively sensitized albino rat lungs assessed as inhibition of antigen-induced histamine release at 1 x 10^-6 M by fluorometric analysis relative to control; type: functional; summary of the method: as §1
[3] = tested on: Lung; assay: Antiallergic activity in passively sensitized albino rat lungs assessed as inhibition of antigen-induced histamine release at 1 x 10^-7 M by fluorometric analysis relative to control; type: functional; summary of the method: as §1
[4] = tested on: Lung; assay: Antiallergic activity in passively sensitized albino rat lungs assessed as inhibition of antigen-induced histamine release at 1 x 10^-8 M by fluorometric analysis relative to control; type: functional; summary of the method: as §1
[5] = tested on: Rattus norvegicus; assay: Antiallergic activity in iv dosed rat assessed as inhibition of egg albumin-induced passive cutaneous anaphylaxis treated for 30 secs followed by egg albumin-challenge measured after 30 mins; type: functional; details: 0.5 h, read-out: ID50 (the source's name)
[6] = tested on: Rattus norvegicus; assay: Antiallergic activity in po dosed rat assessed as inhibition of egg albumin-induced passive cutaneous anaphylaxis treated for 15 mins followed by egg albumin-challenge measured after 30 mins; type: functional; details: read-out: ID50 (the source's name)
Summary of the method: (§2)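 Oral PCA in rats: intradermal antiserum at four back sites (dose giving ~12×12 mm wheal), compound po 48 h later, 15 min before iv challenge with 0.5 mL saline containing 5 mg Evans blue plus 5 mg egg albumin; skin bluing read 30 min after challenge on two axes per wheal; six rats per dose versus ≥6 vehicle controls; percent inhibition from mean wheal size, one-sided t test.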

[7] = tested on: Rattus norvegicus; assay: Antiallergic activity in rat assessed as inhibition of egg albumin-induced passive cutaneous anaphylaxis at 10 mg/kg, iv treated for 30 secs followed by egg albumin-challenge measured after 30 mins relative to control; type: functional; details: 0.5 h
[8] = tested on: Rattus norvegicus; assay: Antiallergic activity in rat assessed as inhibition of egg albumin-induced passive cutaneous anaphylaxis at 5 mg/kg, iv treated for 30 secs followed by egg albumin-challenge measured after 30 mins relative to control; type: functional; details: 0.5 h
[9] = tested on: Lung; assay: Antiallergic activity in passively sensitized albino rat lungs assessed as inhibition of antigen-induced histamine release at 1.6 x 10^-4 M by fluorometric analysis relative to control; type: functional; summary of the method: as §1
[10] = tested on: Lung; assay: Antiallergic activity in passively sensitized albino rat lungs assessed as inhibition of antigen-induced histamine release at 6.6 x 10^-6 M by fluorometric analysis relative to control; type: functional; summary of the method: as §1
[11] = tested on: Lung; assay: Antiallergic activity in passively sensitized albino rat lungs assessed as inhibition of antigen-induced histamine release at 6.6 x 10^-7 M by fluorometric analysis relative to control; type: functional; summary of the method: as §1
[12] = Antiallergic activity in passively sensitized rhesus monkey lungs assessed as inhibition of antigen-induced histamine release at 1.6 x 10^-4 M by fluorometric analysis relative to control; type: functional, Macaca mulatta, Lung
Summary of the method: (§3)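 Passively sensitized fragmented lung from a young adult male rhesus monkey, challenged with IgE-antihuman IgE; histamine release measured fluorometrically and SRS-A estimated by guinea pig ileum bioassay; inhibition relative to control; replicates given as number of separate lung preparations.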

[13] = Antiallergic activity in passively sensitized rhesus monkey lungs assessed as inhibition of antigen-induced histamine release at 3.3 x 10^-5 M by fluorometric analysis relative to control; type: functional, Macaca mulatta, Lung; summary of the method: as §3
[14] = Antiallergic activity in passively sensitized rhesus monkey lungs assessed as inhibition of antigen-induced histamine release at 6.6 x 10^-6 M by fluorometric analysis relative to control; type: functional, Macaca mulatta, Lung; summary of the method: as §3
[15] = Antiallergic activity in passively sensitized rhesus monkey lungs assessed as inhibition of antigen-induced slow reacting substance of anaphylaxis release at 1.6 x 10^-4 M relative to control; type: functional, Macaca mulatta, Lung; summary of the method: as §3
[16] = Antiallergic activity in passively sensitized rhesus monkey lungs assessed as inhibition of antigen-induced slow reacting substance of anaphylaxis release at 3.3 x 10^-5 M relative to control; type: functional, Macaca mulatta, Lung; summary of the method: as §3
[17] = Antiallergic activity in passively sensitized rhesus monkey lungs assessed as inhibition of antigen-induced slow reacting substance of anaphylaxis release at 6.6 x 10^-6 M relative to control; type: functional, Macaca mulatta, Lung; summary of the method: as §3
[18] = tested on: Rattus norvegicus; assay: Antiallergic activity in rat assessed as inhibition of egg albumin-induced passive cutaneous anaphylaxis at 0.5 mg/kg, iv treated for 30 secs followed by egg albumin-challenge measured after 30 mins relative to control; type: functional; details: 0.5 h
[19] = tested on: Rattus norvegicus; assay: Antiallergic activity in rat assessed as inhibition of egg albumin-induced passive cutaneous anaphylaxis at 25 mg/kg, po treated for 15 mins followed by egg albumin-challenge measured after 30 mins relative to control; type: functional; summary of the method: as §2
[20] = tested on: Rattus norvegicus; assay: Antiallergic activity in rat assessed as inhibition of egg albumin-induced passive cutaneous anaphylaxis at 50 mg/kg, po treated for 15 mins followed by egg albumin-challenge measured after 30 mins relative to control; type: functional; summary of the method: as §2

For `CCC(=O)Nc1cc(N/C(C)=C2\C(=O)OC(=O)C(C(C)=O)=C2O)ccc1O`, the “inhibition (INH)” value [1] was 65%, the “inhibition (INH)” value [2] was 66% and the “inhibition (INH)” value [3] was 70%. The “inhibition (INH)” value [4] was 41%, the ED50 [5] was 0.4 mg/kg and the ED50 [6] was 0.6 mg/kg.

Compound `CC(=O)C1=C(O)/C(=C(\C)Nc2ccccc2)C(=O)OC1=O` has an inhibition in vivo at 10 mg/kg [7] of 76%.

`CC(=O)C1=C(O)/C(=C(\C)Nc2ccccc2Cl)C(=O)OC1=O` showed an inhibition in vivo at 10 mg/kg [7] of 36%.

`CC(=O)C1=C(O)/C(=C(\C)Nc2cccc(Cl)c2)C(=O)OC1=O` showed an inhibition in vivo at 10 mg/kg [7] of 74%.

`CC(=O)C1=C(O)/C(=C(\C)Nc2ccc(Cl)cc2)C(=O)OC1=O` gave an inhibition in vivo at 10 mg/kg [7] of 84%.

Work on `CC(=O)C1=C(O)/C(=C(\C)Nc2ccc(F)cc2)C(=O)OC1=O` yielded an inhibition in vivo at 10 mg/kg [7] of 54%.

With `CC(=O)C1=C(O)/C(=C(\C)Nc2ccc([N+](=O)[O-])cc2)C(=O)OC1=O` the inhibition in vivo at 10 mg/kg [7] was 17%.

In the case of `CCOC(=O)c1ccccc1N/C(C)=C1\C(=O)OC(=O)C(C(C)=O)=C1O`, the inhibition in vivo at 5 mg/kg [8] is reported as 18%.

For `COC(=O)c1ccc(N/C(C)=C2\C(=O)OC(=O)C(C(C)=O)=C2O)cc1`, the inhibition in vivo at 5 mg/kg [8] was 6%.

`CC(=O)C1=C(O)/C(=C(\C)Nc2ccc(C)cc2)C(=O)OC1=O` showed an inhibition in vivo at 10 mg/kg [7] of 33%.

For `CC(=O)C1=C(O)/C(=C(\C)Nc2ccc(O)cc2)C(=O)OC1=O`, the “inhibition (INH)” value [9] was 45%, the “inhibition (INH)” value [10] was 44% and the “inhibition (INH)” value [11] was 34%. For the same compound, the “inhibition (INH)” value [12] was 59%, the “inhibition (INH)” value [13] was 50% and the “inhibition (INH)” value [14] was 18%. The “inhibition (INH)” value [15] was 51%, the “inhibition (INH)” value [16] was 33% and the “inhibition (INH)” value [17] was 8.6%. The ED50 [5] was 1.3 mg/kg and the ED50 [6] was 29 mg/kg.

`COc1ccc(N/C(C)=C2\C(=O)OC(=O)C(C(C)=O)=C2O)cc1` gave an inhibition in vivo at 5 mg/kg [8] of 27%.

Compound `CC(=O)Nc1ccc(N/C(C)=C2\C(=O)OC(=O)C(C(C)=O)=C2O)cc1` has an inhibition in vivo at 5 mg/kg [8] of 19%.

With `CC(=O)C1=C(O)/C(=C(\C)Nc2ccc(NC(=O)C(C)C)cc2)C(=O)OC1=O` the “inhibition (INH)” value [1] was 92%, the “inhibition (INH)” value [2] was 60% and the inhibition in vivo at 0.5 mg/kg [18] was 64%. For the same compound, the inhibition in vivo at 25 mg/kg [19] was 4%.

For `CC(=O)C1=C(O)/C(=C(\C)Nc2cc(N)cc(N)c2)C(=O)OC1=O`, the ED50 [5] was 0.5 mg/kg and the ED50 [6] was 0.9 mg/kg.

`CC(=O)Nc1cc(NC(C)=O)cc(N/C(C)=C2\C(=O)OC(=O)C(C(C)=O)=C2O)c1` gave an ED50 [5] of 0.01 mg/kg and an inhibition in vivo at 50 mg/kg [20] of -1%.

Compound `CC(=O)C1=C(O)/C(=C(\C)Nc2cccc(NC(=O)C(=O)C(=O)O)c2)C(=O)OC1=O` has an ED50 [5] of 0.03 mg/kg and an inhibition in vivo at 25 mg/kg [19] of 21%.

`CC(=O)C1=C(O)/C(=C(\C)Nc2cccc(NC(=O)C(O)CO)c2)C(=O)OC1=O` (stereo not given) showed an ED50 [5] of 0.05 mg/kg and an inhibition in vivo at 25 mg/kg [19] of 55%.

Work on `CC(=O)C1=C(O)/C(=C(\C)Nc2ccc(Cl)c(Cl)c2)C(=O)OC1=O` yielded an inhibition in vivo at 10 mg/kg [7] of 10%.

For `CC(=O)C1=C(O)/C(=C(\C)Nc2ccc(O)c(NC(=O)C(C)C)c2)C(=O)OC1=O`, the “inhibition (INH)” value [2] was 78%, the “inhibition (INH)” value [3] was 81% and the ED50 [5] was 0.2 mg/kg. It also gave an ED50 [6] of 3.3 mg/kg.
